The list is not random: actives were taken first. Their share in the collection is about 12%.
Lmaj promast: Leishmania major promastigote growth inhibition, primary screen. AID 1063, 2008. inhibition, % at 10 µM. Leishmania major promastigotes, resazurin fluorescence viability. 200,000 compounds, 9% hits; in the data active = inhibition above about 50%;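 note: promastigotes grown with compound for 44 hours at 28 °C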
ABCB1 inh: ABCB1 efflux pump inhibitors, primary screen, cell-based, multiplex, flow cytometry, ABCG2 counter-screen. ATP-dependent translocase ABCB1 (Homo sapiens), P08183. CCRF-Adr cells, JC-1 efflux. inhibition, % at 6.6 µM. 190,000 compounds, 0.067% hits. AID 1326, 2008; in the data active = inhibition above about 40%;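 note: 0% = vehicle and 100% = reference inhibitor; higher value means more JC-1 retained so stronger ABCB1 efflux block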
WT yeast gro inh: growth inhibition of WT strain, primary screen, mitochondrial fusion inhibitor project, WT and mutant strains, chemical genetic; mitochondrial fusion phenotypic screen; inhibition, % at 10 µM; 190,000 compounds, 2.1% hits; AID 1362, 2008; in the data active = inhibition above about 58%; tested in S. cerevisiae
RAM network inh: inhibitors of the yeast RAM network, primary screen, dse1pr::URA3 reporter, 5-FOA selection | S. cerevisiae dse1pr::URA3 reporter, 5-FOA growth OD615, 2 d; analog-sensitive cbk1-as2 kinase mutant strain | inhibition, % at 50 µM | 190,000 compounds, 1.8% hits | AID 868, 2007;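 active = inhibition above a set limit, 3 SD over mean compound inhibition, cut at about 8.4% in these data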;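 note: 0% = DMSO-only wells with no growth and 100% = 10 µM 1-NA-PP1 full growth; inhibition rescues growth on 5-FOA so higher OD means more RAM inhibition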
ABCG2 block: ABCG2 efflux pump inhibitors, primary screen, multiplex with ABCB1, IgMXP3 cells, flow cytometry | 190,000 compounds, 0.1% hits | AID 1325, 2008 | JC-1 efflux | inhibition, % at 6.6 µM | Broad substrate specificity ATP-binding cassette transporter ABCG2 (Homo sapiens), Q9UNQ0;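 active = inhibition above 80%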;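 note: 0% = DMSO and 100% = nicardipine control wells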
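Test system: IgMXP3 cells (ABCG2) mixed with DDAO far-red-labelled CCRF-Adr cells (ABCB1). Reagent: JC-1 transporter substrate. Compound dosing: single test compound dose, 6.6 µM final. Times: 10 min compound exposure, 25 °C. Detection: flow cytometry of retained JC-1 fluorescence. Read-out basis: efflux inhibition in percent versus controls. Controls: nicardipine and DMSO wells.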
* marks the source's active call; other numbers are inactive results.

How did CC[C@H](C)[C@H](NC(N)=O)C(=O)NCCc1ccc(Cl)cc1Cl do in these assays?
Lmaj promast: 8; ABCB1 inh: 4; WT yeast gro inh: 0; RAM network inh: 1; ABCG2 block: 17

How did CCOC(=O)N1CCN(CC(O)COCc2ccc(Cl)cc2)CC1 (centres undefined) do in these assays?
Lmaj promast: 93*; ABCB1 inh: 2; WT yeast gro inh: -9; RAM network inh: 1; ABCG2 block: 8

Results for CCn1c(SCC(=O)N2c3ccccc3CC2C)nnc1-c1ccco1 (centres undefined) ?
Lmaj promast: 0

Results for COC(=O)C(OC(=O)c1ccc(OC)cc1)C(=O)OC ?
Lmaj promast: 1; ABCB1 inh: 0; WT yeast gro inh: -2; RAM network inh: 0; ABCG2 block: 1

Results for CCn1c2ccccc2c2cc(NC(=O)CSc3nnc(-c4cccc(C)c4)o3)ccc21 ?
Lmaj promast: 92*; ABCB1 inh: -1; WT yeast gro inh: 24; RAM network inh: 4; ABCG2 block: -2

Results for COc1ccc(CN2CCN(CCCc3ccccc3)CC2)c(OC)c1 ?
Lmaj promast: 91*; ABCB1 inh: 2; WT yeast gro inh: 18; RAM network inh: 1; ABCG2 block: 3

How did CCC(C)NC(=O)CC(c1ccccc1)c1cc(C)ccc1O (centres undefined) do in these assays?
Lmaj promast: 2; ABCB1 inh: 0; WT yeast gro inh: 4; RAM network inh: -1; ABCG2 block: 0

What do the screens show for `COc1ccccc1Nc1nc(NCC2CCCO2)c2ccccc2n1` (centres undefined)?
Lmaj promast: 100*; ABCB1 inh: 4; WT yeast gro inh: 24; RAM network inh: 1; ABCG2 block: 37

Results for COc1cccc(C(=O)NN/C(C)=C/C(=O)C(F)(F)C(F)(F)C(F)(F)F)c1 ?
Lmaj promast: 1; ABCB1 inh: 0; WT yeast gro inh: 9; RAM network inh: 3; ABCG2 block: 3

What do the screens show for `CC(C)(C)C(=O)NC(=S)Nc1ccc(F)cc1`?
Lmaj promast: 0; ABCB1 inh: 0; WT yeast gro inh: -8; RAM network inh: 0; ABCG2 block: 0

Results for COC(=O)c1cc(=O)c2c(C)nc(C(Cl)(Cl)Cl)nc2[nH]1 ?
Lmaj promast: -14; ABCB1 inh: -2; WT yeast gro inh: -7; RAM network inh: 4; ABCG2 block: -4

Results for CCc1ccc(OCC(=O)N/N=C/c2cc([N+](=O)[O-])ccc2N2CCOCC2)cc1 ?
Lmaj promast: 78*; ABCB1 inh: 2; WT yeast gro inh: 30; RAM network inh: 2; ABCG2 block: 19

Results for CC(NC(=S)NCCN1CCOCC1)C12CC3CC(CC(C3)C1)C2 (centres undefined) ?
Lmaj promast: 91*; ABCB1 inh: 1; WT yeast gro inh: -1; RAM network inh: 0; ABCG2 block: 2

How did CCOC(=O)c1c(N)n(-c2ccc(N)cc2)c2nc3ccccc3nc12 do in these assays?
Lmaj promast: 1; ABCB1 inh: 0; WT yeast gro inh: -8; RAM network inh: 4; ABCG2 block: 6

How did Cc1cc(N/N=C/c2ccc(O)c(C)c2O)nc(-c2ccccc2O)n1 do in these assays?
Lmaj promast: 93*; WT yeast gro inh: 76*; RAM network inh: 0; ABCG2 block: -2

Results for COc1cc2nc3c4ccccc4n(CC#N)c3nc2cc1OC ?
Lmaj promast: -2; ABCB1 inh: 1; WT yeast gro inh: -3; RAM network inh: 8.4*; ABCG2 block: 7

How did S=C(NCc1ccncc1)Nc1ccc(Cl)c(Cl)c1 do in these assays?
Lmaj promast: 13; ABCB1 inh: 0; WT yeast gro inh: -6; RAM network inh: 1; ABCG2 block: 2

What do the screens show for `CCOc1ccc(NC(=O)CC(NCc2ccccn2)C(=O)O)cc1` (centres undefined)?
Lmaj promast: -2; ABCB1 inh: 1; WT yeast gro inh: -3; RAM network inh: 0; ABCG2 block: 1

Results for CN(C)S(=O)(=O)N1CCC(CO)(Cc2cccc(C(F)(F)F)c2)CC1 ?
Lmaj promast: 10; ABCB1 inh: 1; WT yeast gro inh: 11; RAM network inh: 0; ABCG2 block: 3

Assay outcomes as filed in PubChem.
